# Measured values taken from ChEMBL document CHEMBL3526154, “Metabolism, pharmacokinetics, tissue distribution, and stability studies of the prodrug analog of an anti-hepatitis B virus dinucleoside phosphorothioate” (Drug Metab Dispos, 2012).
# Experiments:
# Settings in all cases: in vivo; call rule not given here
# [1] = Drug excretion in male Sprague-Dawley rat feces at 10 mg/kg, iv administered as bolus dose measured at 0 to 24 hrs post-dose by liquid scintillation counting analysis; assay type: ADME, organism-based; set-up: dose 10 mg/kg, route intravenous
# How it was run: (§1)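 Single [³⁵S]-prodrug dose to rats, i.v. tail-vein bolus (PEG 400/saline vehicle) or oral gavage (citric acid buffer pH 2.5), 5 ml/kg. Urine and feces collected ~1, 4 and 24 h postdose. Radioactivity counted by liquid scintillation and expressed as % of administered dose. Mean and S.D. from nine rats per sex.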
# Rattus norvegicus [2] = assay: Tmax in male Sprague-Dawley rat at 10 mg/kg, po administered as single dose by liquid scintillation counting analysis; assay type: ADME, organism-based; set-up: dose 10 mg/kg, route oral
# How it was run: (§2)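 Radioactivity in plasma from rats given a single [35S]-labelled dose, iv (tail vein, 25% PEG 400/75% saline) or oral gavage (0.05 M citric acid, pH 2.5), sampled at 1, 4 and 24 h, measured by liquid scintillation as µg-Eq/ml. Elimination t1/2 and Tmax were derived by noncompartmental analysis with sparse sampling, from nine male and nine female rats.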
# Rattus norvegicus [3] = assay: Terminal half life in female Sprague-Dawley rat at 10 mg/kg, iv administered as bolus dose by liquid scintillation counting analysis; assay type: ADME, organism-based; set-up: dose 10 mg/kg, route intravenous; how it was run: as §2
# Rattus norvegicus [4] = assay: Terminal half life in male Sprague-Dawley rat at 10 mg/kg, iv administered as bolus dose by liquid scintillation counting analysis; assay type: ADME, organism-based; set-up: dose 10 mg/kg, route intravenous; how it was run: as §2
# [5] = Drug excretion in male Sprague-Dawley rat feces at 10 mg/kg, iv administered as bolus dose measured at 4 to 24 hrs post-dose by liquid scintillation counting analysis; assay type: ADME, organism-based; set-up: dose 10 mg/kg, route intravenous; how it was run: as §1
# [6] = Drug excretion in female Sprague-Dawley rat feces at 10 mg/kg, iv administered as bolus dose measured at 4 to 24 hrs post-dose by liquid scintillation counting analysis; assay type: ADME, organism-based; set-up: dose 10 mg/kg, route intravenous; how it was run: as §1
# [7] = Drug excretion in female Sprague-Dawley rat feces at 10 mg/kg, po administered as single dose measured at 4 to 24 hrs post-dose by liquid scintillation counting analysis; assay type: ADME, organism-based; set-up: dose 10 mg/kg, route oral; how it was run: as §1
# [8] = Drug excretion in male Sprague-Dawley rat urine at 10 mg/kg, po administered as single dose measured at 1 to 4 hrs post-dose by liquid scintillation counting analysis; assay type: ADME, organism-based; set-up: dose 10 mg/kg, route oral; how it was run: as §1
# Rattus norvegicus [9] = assay: Drug recovery in female Sprague-Dawley rat at 10 mg/kg, iv administered as bolus dose measured after 24 hrs by liquid scintillation counting analysis; assay type: ADME, organism-based; set-up: dose 10 mg/kg, route intravenous
# How it was run: (§3)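 Rats got a single i.v. bolus or oral gavage dose of [³⁵S]-prodrug at 5 ml/kg over a 24 h study. Radioactivity in blood, tissues, carcass, urine and feces measured by liquid scintillation counting. Total recovery given as % of administered dose at 24 h.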
# Rattus norvegicus [10] = assay: Cmax in female Sprague-Dawley rat at 10 mg/kg, iv administered as bolus dose by liquid scintillation counting analysis; assay type: ADME, organism-based; set-up: dose 10 mg/kg, route intravenous
# How it was run: (§4)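 Single dose of [³⁵S]-labelled prodrug to rats, i.v. tail-vein bolus in 25% PEG 400/75% saline or oral gavage in 0.05 M citric acid buffer pH 2.5, 5 ml/kg. Retro-orbital blood into EDTA at 1, 4 or 24 h; plasma by centrifugation. Radioactivity by liquid scintillation counting as µg-Eq/ml. Noncompartmental sparse-sampling analysis gives Cmax and AUC; nine rats per sex.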
# Heart [11] = assay: Drug uptake in Sprague-Dawley rat heart at 10 mg/kg, iv administered as bolus dose measured at 1 to 24 hrs post-dose by liquid scintillation counting analysis; assay type: ADME, organism-based; set-up: dose 10 mg/kg, route intravenous
# How it was run: (§5)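 Single i.v. tail-vein bolus or oral gavage of [³⁵S]-prodrug to rats, 5 ml/kg. Euthanised by i.p. pentobarbital overdose at 1, 4 or 24 h. Retro-orbital blood collected; liver, lung, kidney, heart, brain and spleen frozen. Tissues homogenised, solubilised and counted by liquid scintillation. Radioactivity given as µg-Eq/g and % of dose.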
# Brain = assay: Drug uptake in Sprague-Dawley rat brain at 10 mg/kg, po administered as single dose measured at 1 to 24 hrs post-dose by liquid scintillation counting analysis; assay type: ADME, organism-based; set-up: dose 10 mg/kg, route oral; how it was run: as §5
# Lung [12] = assay: Drug uptake in Sprague-Dawley rat lung at 10 mg/kg, po administered as single dose measured at 4 hrs post-dose by liquid scintillation counting analysis; assay type: ADME, organism-based; set-up: dose 10 mg/kg, route oral
# How it was run: (§6)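 [35S]-labelled prodrug given once to rats, iv bolus via tail vein (25% PEG 400/75% saline) or oral gavage (0.05 M citric acid buffer, pH 2.5), 5 ml/kg. Rats euthanised at 1, 4 or 24 h. Liver, lung, kidney, heart, brain, spleen, tail and retro-orbital plasma were collected. Samples were homogenised and solubilised, and radioactivity was counted by liquid scintillation. Values are µg-equivalent/ml or g and % of dose.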
# [13] = Drug excretion in male Sprague-Dawley rat urine at 10 mg/kg, iv administered as bolus dose measured at 4 to 24 hrs post-dose by liquid scintillation counting analysis; assay type: ADME, organism-based; set-up: dose 10 mg/kg, route intravenous; how it was run: as §1
# [14] = Drug excretion in male Sprague-Dawley rat feces at 10 mg/kg, po administered as single dose measured at 0 to 1 hr post-dose by liquid scintillation counting analysis; assay type: ADME, organism-based; set-up: dose 10 mg/kg, route oral; how it was run: as §1
# [15] = Drug excretion in male Sprague-Dawley rat urine at 10 mg/kg, iv administered as bolus dose measured at 0 to 24 hrs post-dose by liquid scintillation counting analysis; assay type: ADME, organism-based; set-up: dose 10 mg/kg, route intravenous; how it was run: as §1
# Rattus norvegicus [16] = assay: Cmax in female Sprague-Dawley rat at 10 mg/kg, po administered as single dose by liquid scintillation counting analysis; assay type: ADME, organism-based; set-up: dose 10 mg/kg, route oral; how it was run: as §4
# [17] = Drug excretion in male Sprague-Dawley rat urine at 10 mg/kg, po administered as single dose measured at 4 to 24 hrs post-dose by liquid scintillation counting analysis; assay type: ADME, organism-based; set-up: dose 10 mg/kg, route oral; how it was run: as §1
# Rattus norvegicus [18] = assay: AUC in female Sprague-Dawley rat at 10 mg/kg, iv administered as bolus dose by liquid scintillation counting analysis; assay type: ADME, organism-based, Plasma; set-up: dose 10 mg/kg, route intravenous; how it was run: as §4
# Heart [19] = assay: Drug uptake in Sprague-Dawley rat heart at 10 mg/kg, po administered as single dose measured at 1 to 24 hrs post-dose by liquid scintillation counting analysis; assay type: ADME, organism-based; set-up: dose 10 mg/kg, route oral; how it was run: as §5
# [20] = Drug excretion in female Sprague-Dawley rat feces at 10 mg/kg, po administered as single dose measured at 0 to 24 hrs post-dose by liquid scintillation counting analysis; assay type: ADME, organism-based; set-up: dose 10 mg/kg, route oral; how it was run: as §1
# Rattus norvegicus [21] = assay: Drug recovery in male Sprague-Dawley rat at 10 mg/kg, po administered as single dose measured after 24 hrs by liquid scintillation counting analysis; assay type: ADME, organism-based; set-up: dose 10 mg/kg, route oral; how it was run: as §3
# Rattus norvegicus [22] = assay: Tmax in female Sprague-Dawley rat at 10 mg/kg, po administered as single dose by liquid scintillation counting analysis; assay type: ADME, organism-based; set-up: dose 10 mg/kg, route oral; how it was run: as §2
# Blood = assay: Drug uptake in Sprague-Dawley rat blood at 10 mg/kg, po administered as single dose measured at 4 hrs post-dose by liquid scintillation counting analysis; assay type: ADME, organism-based; set-up: dose 10 mg/kg, route oral; how it was run: as §5
# Lung [23] = assay: Drug uptake in Sprague-Dawley rat lung at 10 mg/kg, iv administered as bolus dose measured at 1 to 24 hrs post-dose by liquid scintillation counting analysis; assay type: ADME, organism-based; set-up: dose 10 mg/kg, route intravenous; how it was run: as §6
# Rattus norvegicus [24] = assay: Cmax in male Sprague-Dawley rat at 10 mg/kg, po administered as single dose by liquid scintillation counting analysis; assay type: ADME, organism-based; set-up: dose 10 mg/kg, route oral; how it was run: as §4
# [25] = Drug excretion in male Sprague-Dawley rat urine at 10 mg/kg, iv administered as bolus dose measured at 1 to 4 hrs post-dose by liquid scintillation counting analysis; assay type: ADME, organism-based; set-up: dose 10 mg/kg, route intravenous; how it was run: as §1
# [26] = Drug excretion in female Sprague-Dawley rat feces at 10 mg/kg, po administered as single dose measured at 0 to 1 hr post-dose by liquid scintillation counting analysis; assay type: ADME, organism-based; set-up: dose 10 mg/kg, route oral; how it was run: as §1
# [27] = Drug excretion in male Sprague-Dawley rat urine at 10 mg/kg, po administered as single dose measured at 0 to 24 hrs post-dose by liquid scintillation counting analysis; assay type: ADME, organism-based; set-up: dose 10 mg/kg, route oral; how it was run: as §1
smiles,measurement,setting,value
CO[C@@H]1[C@H](OP(=O)(OC[C@H]2O[C@@H](n3cnc4c(N)ncnc43)C[C@@H]2O)[35S]COC(=O)OC(C)C)[C@@H](CO)O[C@H]1n1ccc(=O)[nH]c1=O (some centres undefined),Drug excretion,[1],16.9%
same,Tmax,Rattus norvegicus [2],4 h
same,beta t1/2,Rattus norvegicus [3],9 h
same,beta t1/2,Rattus norvegicus [4],7.8 h
same,Drug excretion,[5],16.9%
same,Drug excretion,[6],9.44%
same,Drug excretion,[7],2.68%
same,Drug excretion,[8],0.86%
same,Drug recovery,Rattus norvegicus [9],84.9%
same,Cmax,Rattus norvegicus [10],4.49 ugequiv/ml
same,Drug uptake,Heart [11],<= 0.5%
same,Drug uptake,Brain,<= 0.5%
same,Drug uptake,Lung [12],Active
same,Drug excretion,[13],29.6%
same,Drug excretion,[14],0.01%
same,Drug excretion,[15],56.15%
same,Cmax,Rattus norvegicus [16],2.5 ugequiv/ml
same,Drug excretion,[17],33.73%
same,AUC,Rattus norvegicus [18],35.21 ugequiv.h/ml
same,Drug uptake,Heart [19],<= 0.5%
same,Drug excretion,[20],2.72%
same,Drug recovery,Rattus norvegicus [21],83%
same,Tmax,Rattus norvegicus [22],4 h
same,Drug uptake,Blood,Active
same,Drug uptake,Lung [23],Active
same,Cmax,Rattus norvegicus [24],2.53 ugequiv/ml
same,Drug excretion,[25],11.33%
same,Drug excretion,[26],0.02%
same,Drug excretion,[27],34.59%
